Screening results deposited in PubChem BioAssay by several laboratories.
Only some compounds are listed: those with a hit (about 2.9% of all), similar ones and a draw of the others.
HTRA1 inh: HTRA1 (human) protease inhibition | Q92743 | recombinant HTRA1, FP-rhodamine activity-based probe, fluorescence polarization | inhibition, % at 5.96 µM | 0.5% of 340,000 active | AID 504803; in the data active = inhibition above about 36%
TCR-CD3 inh: blocks the human TCR-CD3 interaction; TAMRA-labeled TCR probe fluorescence, biochemical; inhibition, % at 9.4 µM; 0.37% of 360,000 active; in the data active = inhibition above about 19%;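 note: recombinant mutant TCR 2C K166C tagged with TAMRA read by polarization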
SIAE primary: inhibitors of human sialic acid acetylesterase SIAE; Q9HAT2; 0.69% of 370,000 active; SIAE FP-Rh probe binding, fluorescence polarization; inhibition, % at 9.66 µM;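 active = inhibition above a cutoff: mean of compounds within the control limits plus 3 SD of those, cut at about 17% in these data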
Target sequence (Q9HAT2 whole entry, looked up): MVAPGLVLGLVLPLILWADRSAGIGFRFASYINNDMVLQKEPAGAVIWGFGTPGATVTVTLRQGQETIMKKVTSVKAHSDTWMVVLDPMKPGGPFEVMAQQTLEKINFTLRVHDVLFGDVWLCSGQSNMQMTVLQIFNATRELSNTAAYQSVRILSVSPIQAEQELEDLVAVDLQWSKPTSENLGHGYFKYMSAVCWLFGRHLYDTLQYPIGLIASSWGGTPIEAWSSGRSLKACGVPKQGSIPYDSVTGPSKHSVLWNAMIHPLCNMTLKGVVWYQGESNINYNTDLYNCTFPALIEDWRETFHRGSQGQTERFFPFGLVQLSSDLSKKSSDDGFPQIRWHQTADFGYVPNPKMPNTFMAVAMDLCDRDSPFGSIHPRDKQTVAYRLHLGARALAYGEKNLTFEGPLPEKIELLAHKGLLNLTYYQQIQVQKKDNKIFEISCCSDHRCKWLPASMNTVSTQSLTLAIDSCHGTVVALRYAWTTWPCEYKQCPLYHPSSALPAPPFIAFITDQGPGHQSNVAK
mABHD4 FP: inhibitors of mouse ABHD4; purified mABHD4, FP-Rh probe fluorescence polarization; AID 720543; 0.54% of 370,000 active; inhibition, % at 8.92 µM;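 active = inhibition exceeding the mean over every tested compound plus 3 SD, cut at about 30% in these data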
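Assay system: mABHD4 protein; medium: HEPES pH 7.0, NaCl, Pluronic buffer; dosing: 8.92 µM, single dose; schedule: 45 min + 60 min at 25 °C; signal: FP readout, ex 525 nm / em 598 nm; read-out: normalized percent inhibition of probe labeling; repeats: single replicate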
PRMT1 FP inh: blocks human protein arginine methyltransferase 1; recombinant PRMT1, activity-based probe fluorescence polarization; inhibition, % at 2.79 µM; 1.3% of 370,000 active; AID 652257;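 active = inhibition above about 21% made by adding two undisclosed values, limit read from the data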
ATG4B inh: ATG4B (human) cysteine protease inhibition | ATG4B cleavage of LC3-PLA2, NBD-HPC fluorescence, 1 h | 0.51% of 340,000 active | Q9Y4P1 | AID 504462 | inhibition, % at 8.33 µM; in the data active = inhibition above about 40%
Hits are given with their value; - = inactive; . = no result shown.

SMILES	HTRA1 inh	TCR-CD3 inh	SIAE primary	mABHD4 FP	PRMT1 FP inh	ATG4B inh
COc1ccc(C(NC(=O)/C=C/c2ccco2)c2ccc(OC)c(OC)c2)cc1 (centres undefined)	-	-	-	-	25	-
CNc1cccccc1=S	-	-	-	-	26	-
CCOc1ccc2nc(N3C(=O)C(O)=C(C(=O)c4ccco4)C3c3ccco3)sc2c1 (centres undefined)	-	-	-	-	-	-
CCOC(=O)C1=C(C)n2c(s/c(=C3\C(=O)Nc4ccccc43)c2=O)=NC1c1ccc(OC)cc1 (centres undefined)	-	-	-	-	24.0	-
C=C(C)/C=C1/CN(Cc2ccc3c(c2)OCO3)C(=N)N1C(=O)OCc1ccccc1	.	.	-	-	-	.
O=C(NCc1ccco1)c1cnn2c(C(F)(F)F)cc(-c3cccs3)nc12	-	-	-	-	23	-
O=C1C=CC2(O[C@H](c3ccccc3)[C@@H](c3ccccc3)O2)[C@H](Sc2ccccc2O)C1	-	-	-	-	96.5	-
O=C1C(=Cc2ccc(Br)o2)C(=O)c2ccccc21	-	.	.	.	.	69.1
O=C(O)c1ccc(NC(=O)c2cn(-c3ccccc3)nc2-c2ccc(F)cc2)cc1	-	-	-	-	-	-
O=C(NCc1cccc(F)c1)c1cccc2c1C(=O)c1ccc(N3CCCC3)cc1S2(=O)=O	-	.	.	.	.	-
COc1ccc(Br)cc1C(=O)Nc1ccc(N2CCCC2)cc1	-	19	-	-	-	-
COc1ccc(Oc2coc3cc(OC(=O)c4cccs4)ccc3c2=O)cc1	51	-	-	-	-	-
CCOc1cc2nc(-c3ccc(OC)c(OC)c3)nc(NCCCN3CCOCC3)c2cc1OC	-	-	-	-	-	-
COc1ccc2cc1Oc1ccc(cc1)C[C@H]1c3c(cc4c(c3Oc3cc5c(cc3OC)CCN(C)[C@@H]5C2)OCO4)CCN1C	-	-	19	-	-	-
COc1ccc(S(=O)(=O)N2CCN(c3cnccn3)CC2)cc1OC	-	-	-	-	21.4	-
N#CC1=C(Nc2ccccc2Cl)SC(c2ccccc2O)NC1=O (centres undefined)	-	-	-	-	24	-
Cc1ccnc(NCc2cc(Cl)cc(Cl)c2O)c1	-	-	-	-	-	.
O=C(NCCc1ccc2c(c1)OCO2)c1cc(-c2ccccc2)c(N2CCOCC2)s1	.	.	-	-	-	.
CC(=O)C1=C(C)N(Cc2ccc(Cl)cc2)C(=S)NC1c1ccc(Cl)cc1 (centres undefined)	.	-	-	-	-	.
CCN(CC(=O)NCc1cccs1)C(=O)c1ccc(-c2ccc(F)cc2)o1	-	-	-	-	24.1	-
CC[C@]12CCCN3CCc4c(n(c5ccccc45)[C@](O)(C(=O)OC)C1)[C@@H]32	-	-	-	-	-	-
O=C1NCCCC2c3c(cc(Br)c(O)c3Br)OC12N1CCCCC1 (centres undefined)	-	-	-	-	79.0	-
Cn1c(=S)c2[nH]c(SCCN)nc2n(C)c1=O	-	-	-	39	-	-
CC(=O)C1=C(c2cccc([N+](=O)[O-])c2)N(C(C)=O)n2c(C)nnc2S1	-	-	-	-	75.5	-
CCOC(=O)c1nn(-c2ccccc2C)c(=O)c2c(N)scc12	-	-	-	-	24.5	-
SMILES	HTRA1 inh	TCR-CD3 inh	SIAE primary	mABHD4 FP	PRMT1 FP inh	ATG4B inh
O=C(CSc1nc2ccccc2c(=O)[nH]1)Nc1ccc(S(=O)(=O)N2CCCC2)cc1	-	-	-	-	23	-
CCOC(=O)[C@]12CCCC=C1N(Cc1ccc(Cl)cc1Cl)C(=O)[C@H](CC(=O)NCc1ccc(C)o1)C2	.	-	-	-	-	.
Cc1ccc(-c2nc(N)sc2CC(=O)OCC(=O)NC2CCCC(C)C2C)cc1 (centres undefined)	-	-	-	-	-	-
O=C(Nc1cccc(S(=O)(=O)N2CCOCC2)c1)c1cn(-c2ccccc2)nc1-c1ccccc1	-	-	-	-	-	-
O=C1OC(c2cccs2)Sc2ccccc21 (centres undefined)	.	-	-	-	25	.
O=C(C[C@H]1C[C@H](C(=O)N2CCOCC2)[C@@]2(CCC3CCCC3)c3[nH]c4cc(-c5ccco5)ccc4c3CCN2C1=O)NCCC1=CCCCC1	-	.	.	.	.	-
S=c1[nH]c(-c2ccccc2)cn1/N=C/c1ccccc1Br	-	-	-	-	-	-
COc1ccccc1NC1=C(NC(C)=O)C(=O)c2ccccc2C1=O	-	-	-	-	25	-
Cc1ccc(OCc2nn3c(C4CCCCC4)nnc3s2)cc1	.	.	-	-	-	.
CCOC(=O)c1ccc(Cl)c(NC(=O)c2ccc(-c3ccccc3)cc2)c1	-	-	-	-	-	-
O=[N+]([O-])c1ccccc1C=NNC(=S)NN=Cc1ccccc1[N+](=O)[O-]	-	-	-	-	-	-
